Results taken from ChEMBL document CHEMBL1124783, “Synthesis and structure-activity relationships of 6-substituted 2',3'-dideoxypurine nucleosides as potential anti-human immunodeficiency virus agents” (J Med Chem, 1990).
pEC50, pIC50: −log10 of the molar value.

Tests used:
[1] = The antiviral activity against HIV-1 in human peripheral blood mononuclear (PBM) cells expressed as median effective concentration; type: functional; settings: read-out: ED50 (the source's name)
Procedure, shortened: (§1)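 PHA-stimulated human PBM cells infected with HIV-1 strain LAV-1 (about 63 000 dpm RT activity per 10^7 cells/10 mL medium), then drug added to duplicate or triplicate cultures. Incubated at 37 °C in 5% CO2 for 6 days. Supernatant RT activity measured on pelleted virus with (rA)n·(dT)12-18 template-primer, expressed as dpm/mL. EC50 taken from median-effect plot of dose-effect data.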

[2] = The antiviral activity against HIV-1 in human peripheral blood mononuclear (PBM) cells expressed as inhibitory concentration; type: functional; procedure, shortened: as §1

pEC50 [1] | pIC50 [2] | SMILES
5.26 | < 4.00 | O=c1[nH]cnc2c1ncn2[C@H]1CC[C@@H](CO)O1 [DIDANOSINE]
< 4.00 | 5.00 | OCC1CCC(n2cnc3c(NCc4ccccc4)ncnc32)O1 (centres undefined)
4.27 | < 4.00 | OCC1CCC(n2cnc3c(S)ncnc32)O1 (centres undefined)
5.37 | < 4.00 | CNc1ncnc2c1ncn2C1OC(CO)CC1F (centres undefined)
6.21 | < 4.00 | Nc1ncnc2c1ncn2[C@H]1CC[C@@H](CO)O1
6.06 | < 4.00 | Nc1nc(O)c2ncn([C@H]3CC[C@@H](CO)O3)c2n1
5.64 | < 4.00 | CN(C)c1ncnc2c1ncn2C1CCC(CO)O1 (centres undefined)
5.28 | < 4.00 | CCNc1ncnc2c1ncn2C1CCC(CO)O1 (centres undefined)
6.59 | < 4.00 | CNc1ncnc2c1ncn2C1CCC(CO)O1 (centres undefined)
< 4.00 | < 4.00 | OC[C@@H]1CC[C@H](n2cnc3cncnc32)O1
5.68 | < 4.00 | OC[C@@H]1CC[C@H](n2cnc3c(Cl)ncnc32)O1
5.44 | < 4.00 | CSc1ncnc2c1ncn2C1CCC(CO)O1 (centres undefined)
